This note sets out measurements from ChEMBL document CHEMBL2331191, “Design and synthesis of novel 1,2,3-triazole-dithiocarbamate hybrids as potential anticancer agents” (Eur J Med Chem, 2013).

Common to all, as to type: functional, cell-based
The subject of one test is PC-3. Put plainly: Cytotoxicity against human PC3 cells assessed as growth inhibition after 72 hrs by MTT assay. As to conditions: PC-3, 72 h. An outline of the steps:
(§1)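 Exponentially growing cells were seeded at 5×10^3 per well and held 24 h at 37 °C. Medium was then replaced with fresh medium containing a range of concentrations, and cells were exposed for 72 h. MTT (5 mg/mL) was added for 4 h at 37 °C, formazan was dissolved in DMSO and A570 was read. Triplicate wells per concentration, three experiments. IC50 was taken from dose–response curves of inhibition ratio.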
A general note: Tetrazolium assays rely on reduction of a dye to a coloured formazan, in cell work by metabolically active cells.

Test [1] in a line: Cytotoxicity against human EC109 cells assessed as growth inhibition after 72 hrs by MTT assay. As to conditions: ECa-109, 72 h. The method, boiled down:
as §1

Another test has as its system MGC-803. Put plainly: Cytotoxicity against human MGC803 cells assessed as growth inhibition after 72 hrs by MTT assay. Particulars: MGC-803, 72 h. An outline of the steps:
as §1

For a further test, the system named is MCF7. Put plainly: Cytotoxicity against human MCF7 cells assessed as growth inhibition after 72 hrs by MTT assay. Particulars: MCF7, 72 h. An outline of the steps: as §1

As usually defined, the IC50 is the concentration that gives 50% inhibition.

Bounds are passed on as bounds.

As to `CC(C)(C)OC(=O)N1CCN(C(=S)SCc2cn(-c3cccc(C(F)(F)F)c3)nn2)CC1`, the half-inhibitory concentration (IC50) was above 128 µM in the test with PC-3, 69.3 µM in test [1], 66.8 µM in the test with MGC-803 and 80.4 µM with MCF7.

`Cc1ccc(-n2cc(CSC(=S)N3CCN(C(=O)OC(C)(C)C)CC3)nn2)cc1`: the IC50 was above 128 µM in the test on PC-3, 114 µM in test [1], 48.3 µM in the test with MGC-803 and 74.2 µM with MCF7.

Regarding `O=C(OCc1ccccc1)N1CCN(C(=S)SCc2cn(Cc3ccc(Cl)cc3)nn2)CC1`, the IC50 in the test on PC-3 was above 128 µM; in test [1], above 128 µM; with MGC-803, 31.3 µM; in the test with MCF7, 27.5 µM.

With `CC(C)(C)OC(=O)N1CCN(C(=S)SCc2cn(Cc3ccc(Cl)cc3)nn2)CC1`, the IC50 is above 128 µM in the test with PC-3, above 128 µM in test [1], 9.79 µM in the test on MGC-803 and 2.96 µM in the test on MCF7.

For the compound `COc1cc(Cn2cc(CSC(=S)N3CCNCC3)nn2)cc(OC)c1OC`, the IC50 (in the test with PC-3; in test [1]) was above 128 µM each time.

Regarding `Fc1ccccc1Cn1cc(CSC(=S)N2CCNCC2)nn1`, the IC50 is 56.2 µM with PC-3, above 128 µM in test [1], 19.4 µM in the test with MGC-803 and 33.2 µM in the test on MCF7.

In the case of `CC(C)(C)OC(=O)N1CCN(C(=S)SCc2cn(-c3ccccc3F)nn2)CC1`, the IC50 with PC-3 is above 128 µM; in test [1], above 128 µM; with MGC-803, 119 µM; in the test on MCF7 it was 89.6 µM.

In the case of `S=C(SCc1cn(Cc2ccc(Cl)c(Cl)c2)nn1)N1CCNCC1`, the IC50 in test [1] was above 128 µM.

`S=C(SCc1cn(Cc2ccccc2Cl)nn1)N1CCNCC1`: the IC50 was above 128 µM in test [1], 45.2 µM in the test on MGC-803 and 38.9 µM in the test with MCF7.

Consider `Cc1cc(=O)oc2cc(OCCn3cc(CSC(=S)N4CCN(C(=O)OC(C)(C)C)CC4)nn3)ccc12`, for which the IC50 with PC-3 was above 128 µM; in test [1] it was above 128 µM; in the test with MGC-803 it was 76.9 µM; with MCF7, 90.4 µM.

Turning to `O=c1[nH]cc(F)c(=O)[nH]1` [FLUOROURACIL], the IC50 in the test on PC-3 worked out at 27.1 µM; in test [1], 3.34 µM; in the test with MGC-803, 7.01 µM.

For `COc1cc(Cn2cc(CSC(=S)N3CCN(C(=O)OC(C)(C)C)CC3)nn2)cc(OC)c1OC`, the IC50 with PC-3 was above 128 µM; in test [1], 44.4 µM; with MGC-803 it was 27.3 µM; in the test with MCF7 it was 22.7 µM.

Regarding `COc1ccc(Cn2cc(CSC(=S)N3CCN(C(=O)OC(C)(C)C)CC3)nn2)cc1`, the 50% inhibitory concentration (IC50) was above 128 µM in the test with PC-3, 36.8 µM in test [1], 22.8 µM in the test on MGC-803 and 4.96 µM in the test on MCF7.

As for `CC(C)(C)OC(=O)N1CCN(C(=S)SCc2cn(Cc3cc(=O)oc4cc(O)ccc34)nn2)CC1`, the IC50 with PC-3 is 36.8 µM; in test [1] it was above 128 µM; in the test on MGC-803, 4.96 µM; in the test with MCF7, 10.4 µM.

Consider `CC(C)(C)OC(=O)N1CCN(C(=S)SCc2cn(Cc3ccc(F)cc3)nn2)CC1`, for which the IC50 in the test with PC-3 is above 128 µM; in test [1], 58.9 µM; in the test on MGC-803, 1.93 µM; in the test on MCF7, 3.34 µM.

In the case of `COc1ccc(Cn2cc(CSC(=S)N3CCNCC3)nn2)cc1`, the IC50 (in the test with PC-3; in test [1]) was above 128 µM in each case.

In the case of `CC(C)(C)OC(=O)N1CCN(C(=S)SCc2cn(Cc3ccccc3F)nn2)CC1`, the IC50 with PC-3 was 11.6 µM; in test [1], 2.44 µM; in the test on MCF7, 5.67 µM.

With `COc1ccc(Cn2cc(CSC(=S)N3CCN(C(=O)OCc4ccccc4)CC3)nn2)cc1`, the IC50 in the test on PC-3 is above 128 µM; in test [1], 58.3 µM; in the test with MGC-803, 23.8 µM; with MCF7 it was 30.5 µM.

Regarding `O=C(OCc1ccccc1)N1CCN(C(=S)SCc2cn(Cc3ccccc3F)nn2)CC1`, the IC50 with PC-3 is 68.3 µM; in test [1], 27 µM; in the test with MGC-803, 5.06 µM; in the test on MCF7, 7.95 µM.

For `O=C(OCc1ccccc1)N1CCN(C(=S)SCc2cn(Cc3ccc(Cl)c(Cl)c3)nn2)CC1`, the IC50 is above 128 µM with PC-3, 29.4 µM in test [1], 7.14 µM in the test on MGC-803 and 10.6 µM in the test with MCF7.

In the case of `Fc1ccc(Cn2cc(CSC(=S)N3CCNCC3)nn2)cc1`, the IC50 with PC-3 is above 128 µM; in test [1], above 128 µM; with MGC-803, 32.5 µM; in the test on MCF7 it was 49.9 µM.

With `O=C(OCc1ccccc1)N1CCN(C(=S)SCc2cn(Cc3ccccc3Cl)nn2)CC1`, the IC50 was above 128 µM in the test with PC-3, 56.8 µM in test [1], 15.5 µM in the test on MGC-803 and 21.4 µM in the test with MCF7.

Take `Cc1ccc(Cn2cc(CSC(=S)N3CCNCC3)nn2)cc1`: the IC50 with PC-3 was 19.8 µM; in test [1], above 128 µM; in the test on MGC-803 it was 64.3 µM; in the test on MCF7, 53.2 µM.

In the case of `O=C(OCc1ccccc1)N1CCN(C(=S)SCc2cn(Cc3ccc(F)cc3)nn2)CC1`, the IC50 with PC-3 was above 128 µM; in test [1] it was 32 µM; in the test with MGC-803, 17.6 µM; with MCF7, 10.3 µM.

With `S=C(SCc1cn(Cc2ccc(Cl)cc2)nn1)N1CCNCC1`, the IC50 (in the test on PC-3; in test [1]) was above 128 µM each time.

As to `Cc1ccc(Cn2cc(CSC(=S)N3CCN(C(=O)OCc4ccccc4)CC3)nn2)cc1`, the IC50 in the test with PC-3 was above 128 µM; in test [1], 32.6 µM; with MGC-803 it was 9.37 µM; in the test on MCF7, 37.8 µM.

With `Cc1ccc(Cn2cc(CSC(=S)N3CCN(C(=O)OC(C)(C)C)CC3)nn2)cc1`, the IC50 turned out to be 17.2 µM in the test with PC-3, 47.9 µM in test [1], 3.49 µM with MGC-803 and 19.7 µM in the test on MCF7.

For the compound `COc1ccc(-n2cc(CSC(=S)N3CCN(C(=O)OC(C)(C)C)CC3)nn2)cc1`, the half-maximal inhibitory concentration (IC50) in the test on PC-3 was above 128 µM; in test [1] it was above 128 µM; in the test with MGC-803, 87.3 µM; with MCF7, 93 µM.

For the compound `CC(C)(C)OC(=O)N1CCN(C(=S)SCc2cn(CCOc3ccc4ccc(=O)oc4c3)nn2)CC1`, the IC50 was above 128 µM with PC-3, above 128 µM in test [1], 67 µM in the test on MGC-803 and 79.8 µM in the test with MCF7.

Take `CC(C)(C)OC(=O)N1CCN(C(=S)SCc2cn(Cc3ccc(Cl)c(Cl)c3)nn2)CC1`: the IC50 in the test on PC-3 is above 128 µM; in test [1], above 128 µM; in the test on MGC-803, 33.7 µM; in the test on MCF7, 19.1 µM.

For the compound `COc1cc(Cn2cc(CSC(=S)N3CCN(C(=O)OCc4ccccc4)CC3)nn2)cc(OC)c1OC`, the 50% inhibitory concentration (IC50) was above 128 µM in the test with PC-3, above 128 µM in test [1], 10.9 µM in the test with MGC-803 and above 128 µM with MCF7.
